Experimental data reported in ChEMBL document CHEMBL1124727, “Neuronal mapping of the heart with 6-[18F]fluorometaraminol” (1990).

Legend:
Rattus norvegicus [1] = test: Neuronal selectivity expressed as Concentration in blood after iv administration in rat, pretreated with 6-hydroxydopamine (control = 0.062+/-0.012); format: functional, organism-based
Rattus norvegicus [2] = test: Neuronal selectivity expressed as Concentration in right ventricle after iv administration in rat, pretreated with 6-hydroxydopamine (control = 6.10+/-0.45); format: functional, organism-based; settings: Heart right ventricle
Rattus norvegicus [3] = test: Neuronal selectivity expressed as Concentration in spleen after iv administration in rat, pretreated with 6-hydroxydopamine (control = 1.88+/-0.25); format: functional, organism-based
Rattus norvegicus [4] = test: Neuronal selectivity expressed as Concentration in left atrium after iv administration in rat, pretreated with 6-hydroxydopamine (control = 5.26+/-0.43); format: functional, organism-based; settings: Cardiac atrium
Rattus norvegicus [5] = test: Neuronal selectivity expressed as Concentration in left ventricle after iv administration in rat, pretreated with 6-hydroxydopamine (control = 5.38+/-0.39); format: functional, organism-based; settings: Heart left ventricle
Rattus norvegicus [6] = test: Neuronal selectivity expressed as Concentration in right atrium after iv administration in rat, pretreated with 6-hydroxydopamine (control = 5.19+/-0.14); format: functional, organism-based; settings: Cardiac atrium
Rattus norvegicus [7] = test: Neuronal selectivity expressed as Concentration in blood after iv administration in rat, pretreated with 6-hydroxydopamine (control = 0.065+/-0.005); format: functional, organism-based; settings: tested as the 3H-labelled form
Rattus norvegicus [8] = test: Neuronal selectivity expressed as Concentration in left ventricle after iv administration in rat, pretreated with 6-hydroxydopamine (control = 4.10+/-0.23); settings: Heart left ventricle, tested as the 3H-labelled form
Rattus norvegicus [9] = test: Neuronal selectivity expressed as Concentration in spleen after iv administration in rat, pretreated with 6-hydroxydopamine (control = 0.85+/-0.005); format: functional, organism-based; settings: tested as the 3H-labelled form
Rattus norvegicus [10] = test: Neuronal selectivity expressed as Concentration in left atrium after iv administration in rat, pretreated with 6-hydroxydopamine (control =4.75+/-0.28); settings: Cardiac atrium, tested as the 3H-labelled form
Canis familiaris [11] = species: Canis familiaris; test: Concentration of Endogenous NE and FMR from Midbasal Slices of Phenol-Treated Canine in posterior wall; format: functional, organism-based; settings: Canis lupus familiaris
Summary of the method: (§1)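 Phenol-painted (88% phenol in ethanol, epicardial LV anterior wall near LAD) dogs, 4–7 days post surgery; sacrificed 1 h after iv FMR by pentobarbital/KCl overdose. Midbasal LV slices cut into radial segments, gamma counted; homogenized in cold 0.4 M perchloric acid, NE by HPLC-fluorescence. FMR normalized to highest-activity segment = 100%. Three lowest contiguous segments per slice averaged versus opposed segments; Student's t test.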

Rattus norvegicus [12] = test: Neuronal selectivity expressed as Concentration in rigt atrium after iv administration in rat, pretreated with 6-hydroxydopamine (control = 4.86+/-0.68); settings: Cardiac atrium, tested as the 3H-labelled form
Rattus norvegicus [13] = test: Neuronal selectivity expressed as Concentration in right ventricle after iv administration in rat, pretreated with 6-hydroxydopamine (control = 4.86+/-0.24); settings: Heart right ventricle, tested as the 3H-labelled form
Canis familiaris [14] = species: Canis familiaris; test: Concentration of Endogenous NE and FMR from Midbasal Slices of Phenol-Treated Canine in anterior wall; format: functional, organism-based; settings: Canis lupus familiaris; summary of the method: as §1
Canis familiaris [15] = test: Tissue concentration in dog lung 24 hr after iv administration; format: functional, Canis lupus familiaris
Summary of the method: (§2)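 Dogs (one to three per time point) received bolus cephalic vein injection of 92–100 μCi ³H tracer in 2.0 mL sterile acetate buffer pH 4.5; sacrificed 30 min or 24 h later by iv sodium pentobarbital. Duplicate organ samples oxidized and liquid-scintillation counted with background/efficiency correction; % kg dose/g ± SEM; heart ratio uses left ventricle/blood.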

Rattus norvegicus [16] = species: Rattus norvegicus; test: Percente change in thallium-201 concentration in left atrium of sympathectomized rat, pretreated with 6-hydroxydopamine; format: functional, Cardiac atrium
Summary of the method: (§3)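 Female Sprague-Dawley rats (200–300 g) given 6-hydroxydopamine HBr 100 mg/kg ip, freshly made in saline, 5 days before tracer; controls got vehicle. Thallium-201 (23–28 μCi) iv via femoral vein; decapitated 90 min later; tissue radioactivity counted; N = 6. Value is % change in treated versus control tissue concentration.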

Canis familiaris [17] = test: Tissue concentration in dog left ventricle to blood ratio 24 hr after iv administration; format: functional, Canis lupus familiaris; summary of the method: as §2
Rattus norvegicus [18] = species: Rattus norvegicus; test: Percent change in [3H]metaraminol concentration in blood of sympathectomized rat, pretreated with 6-hydroxydopamine
Rattus norvegicus [19] = species: Rattus norvegicus; test: Percent change in [3H]metaraminol concentration in right ventricle of sympathectomized rat, pretreated with 6-hydroxydopamine
Canis familiaris [20] = test: Tissue concentration in dog heart 24 hr after iv administration; format: functional, Canis lupus familiaris; summary of the method: as §2
Canis familiaris [21] = test: Tissue concentration in dog spleen 0.5 hr after iv administration; format: functional, Canis lupus familiaris; summary of the method: as §2
Canis familiaris [22] = test: Tissue concentration in dog liver 24 hr after iv administration; format: functional, Canis lupus familiaris; summary of the method: as §2
Canis familiaris [23] = test: Tissue concentration in dog blood 24 hr after iv administration; format: functional, Canis lupus familiaris; summary of the method: as §2
Canis familiaris [24] = test: Tissue concentration in dog left ventricle to blood ratio 0.5 hr after iv administration; format: functional, Canis lupus familiaris; summary of the method: as §2
Canis familiaris [25] = test: Tissue concentration in dog lung 0.5 hr after iv administration; format: functional, Canis lupus familiaris; summary of the method: as §2
Canis familiaris [26] = test: Tissue concentration in dog heart 0.5 hr after iv administration; format: functional, Canis lupus familiaris; summary of the method: as §2
Rattus norvegicus [27] = species: Rattus norvegicus; test: Percent change in thallium-201 concentration in spleen of sympathectomized rat, pretreated with 6-hydroxydopamine; format: functional
Rattus norvegicus [28] = species: Rattus norvegicus; test: Percent change in thallium-201 concentration in right atrium of sympathectomized rat, pretreated with 6-hydroxydopamine; format: functional, Cardiac atrium; summary of the method: as §3
Rattus norvegicus [29] = species: Rattus norvegicus; test: Percent change in thallium-201 concentration in left ventricle of sympathectomized rat, pretreated with 6-hydroxydopamine; format: functional, Heart left ventricle
Summary of the method: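 Blood-perfusion check in rats under same 6-hydroxydopamine protocol (100 mg/kg ip, 5 days before tracer): thallium-201 23–28 μCi iv via femoral vein, decapitation 90 min later, N = 6; percent change in tissue radioactivity of treated versus control rats.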

Canis familiaris [30] = test: Tissue concentration in dog spleen 24 hr after iv administration; format: functional, Canis lupus familiaris; summary of the method: as §2
Canis familiaris [31] = test: Tissue concentration in dog thyroid after iv administration; format: functional, Canis lupus familiaris, Thyroid gland
Canis familiaris [32] = test: Tissue concentration in dog heart after iv administration; format: functional, Canis lupus familiaris
Canis familiaris [33] = test: Tissue concentration in dog left ventricle to blood ratio after iv administration; format: functional, Canis lupus familiaris
Summary of the method: (§4)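 Mongrel dogs (two female, 15.0 and 18.6 kg, 0.45 mCi; two male, 2.0 mCi) given FMR as iv cephalic-vein bolus in 2.0 mL sterile 0.15 M acetate buffer, pH 4.5. Killed 1 h later by iv pentobarbital; tissues washed in saline, blotted, weighed, gamma counted 1 min. Expressed as % kg dose/g, N = 4 (muscle, pancreas, kidney N = 2).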

Canis familiaris [34] = test: Tissue concentration in dog adrenal medulla after iv administration; format: functional, Canis lupus familiaris; summary of the method: as §4
Canis familiaris [35] = test: Tissue concentration in dog blood after iv administration; format: functional, Canis lupus familiaris; summary of the method: as §4
Canis familiaris [36] = test: Tissue concentration in dog spleen after iv administration; format: functional, Canis lupus familiaris; summary of the method: as §4
Canis familiaris [37] = test: Tissue concentration in dog lung after iv administration; format: functional, Canis lupus familiaris; summary of the method: as §4
Canis familiaris [38] = test: Tissue concentration in dog liver after iv administration; format: functional, Canis lupus familiaris; summary of the method: as §4

Question: What does the source list for C[C@H](N)[C@H](O)c1cccc(O)c1 (stereo in doubt; form 2)?
Answer: Concentration (Rattus norvegicus [1]): 0.158 % dose g-1; Concentration (Rattus norvegicus [2]): 1.32 % dose g-1; Concentration (Rattus norvegicus [3]): 0.46 % dose g-1; Concentration (Rattus norvegicus [4]): 0.75 % dose g-1; Concentration (Rattus norvegicus [5]): 1.05 % dose g-1; Concentration (Rattus norvegicus [6]): 0.86 % dose g-1

Question: Which results are given for NC[C@H](O)c1ccc(O)c(O)c1?
Answer: Concentration (Rattus norvegicus [7]): 0.052 % dose g-1; Concentration (Rattus norvegicus [8]): 0.6 % dose g-1; Concentration (Rattus norvegicus [9]): 0.25 % dose g-1; Concentration (Rattus norvegicus [10]): 0.39 % dose g-1; Concentration (Canis familiaris [11]): 1460 ng/g; Concentration (Rattus norvegicus [12]): 0.29 % dose g-1; Concentration (Rattus norvegicus [13]): 0.41 % dose g-1; Concentration (Canis familiaris [14]): 303 ng/g

Question: For C[C@H](N)[C@H](O)c1cccc(O)c1 (stereo in doubt; form 2) [METARAMINOL], which “[3H] concentration” value (Canis familiaris [15]) is on record?
Answer: 0.05 % kg dose g-1

Question: And the Change (Rattus norvegicus [16])?
Answer: -86%

Question: And the [3H] concentration (Canis familiaris [17])?
Answer: 57

Question: And the Change (Rattus norvegicus [18])?
Answer: 155%

Question: And the Change (Rattus norvegicus [19])?
Answer: -80%

Question: What about the “[3H] concentration” value (Canis familiaris [20]) of the same compound?
Answer: 0.51 % kg dose g-1

Question: What about the “[3H] concentration” value (Canis familiaris [21]) of the same compound?
Answer: 0.88 % kg dose g-1

Question: And the “[3H] concentration” value (Canis familiaris [22])?
Answer: 0.17 % kg dose g-1

Question: What about the “[3H] concentration” value (Canis familiaris [23]) of the same compound?
Answer: 0.009 % kg dose g-1

Question: What about the [3H] concentration (Canis familiaris [24]) of the same compound?
Answer: 24

Question: What about the “[3H] concentration” value (Canis familiaris [25]) of the same compound?
Answer: 0.13 % kg dose g-1

Question: What about the “[3H] concentration” value (Canis familiaris [26]) of the same compound?
Answer: 0.72 % kg dose g-1

Question: And the Change (Rattus norvegicus [27])?
Answer: -76%

Question: And the Change (Rattus norvegicus [28])?
Answer: -83%

Question: What about the Change (Rattus norvegicus [29]) of the same compound?
Answer: -86%

Question: What about the “[3H] concentration” value (Canis familiaris [30]) of the same compound?
Answer: 0.73 % kg dose g-1

Question: Which “[3H] concentration” value (Canis familiaris [31]) does the source give for CC(N)C(O)c1ccc(I)c(O)c1 (stereo not drawn) here?
Answer: 0.2 % kg dose g-1

Question: And the “[3H] concentration” value (Canis familiaris [32])?
Answer: 0.17 % kg dose g-1

Question: What about the “[3H] concentration” value (Canis familiaris [33]) of the same compound?
Answer: 4 % kg dose g-1

Question: And the “[3H] concentration” value (Canis familiaris [34])?
Answer: 0.45 % kg dose g-1

Question: What about the “[3H] concentration” value (Canis familiaris [35]) of the same compound?
Answer: 0.04 % kg dose g-1

Question: And the “[3H] concentration” value (Canis familiaris [36])?
Answer: 0.26 % kg dose g-1

Question: And the “[3H] concentration” value (Canis familiaris [37])?
Answer: 0.25 % kg dose g-1

Question: And the “[3H] concentration” value (Canis familiaris [38])?
Answer: 0.5 % kg dose g-1
